Experimental data reported in ChEMBL document CHEMBL1275336, “Identification of a novel pyrrole derivative endowed with antimycobacterial activity and protection index comparable to that of the current antitubercular drugs streptomycin and rifampin” (Bioorg Med Chem, 2010).
In brackets after ≈: the same amount, converted by molar mass.

What was measured:
[1] = system: Mycobacterium tuberculosis; experiment: Antimycobacterial activity against Mycobacterium tuberculosis CIP 103471 after 3 to 28 days by twofold dilution method; format: functional
Procedure, shortened: (§1)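 Twofold agar dilution in Middlebrook 7H11 with 10% OADC; plates held at 37 °C for 3 or 28 days. MIC is the lowest concentration giving complete inhibition of visible mycobacterial growth. Rifampin, streptomycin and BM521 served as references.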

[2] = system: Mycobacterium tuberculosis; experiment: Antimycobacterial activity against Mycobacterium tuberculosis H37Rv ATCC 27294 after 3 to 28 days by twofold dilution method; format: functional; procedure, shortened: as §1
[3] = Protection index, ratio of CC50 for Mycobacterium tuberculosis infected mouse J774A1 cells to MIC for Mycobacterium tuberculosis H37Rv ATCC 27294; format: functional, J774.A1
[4] = system: Mycobacterium tuberculosis; experiment: Antimycobacterial activity against Mycobacterium tuberculosis H37Rv ATCC 27294 infected in mouse J774A1 cells assessed as reduction of bacterial growth at 0.5 ug/ml after 6 days relative to untreated control; format: functional, J774.A1; set-up: scale not given: the % may be the effect or the level left
[5] = system: Mycobacterium tuberculosis; experiment: Antimycobacterial activity against Mycobacterium tuberculosis H37Rv ATCC 27294 infected in mouse J774A1 cells assessed as reduction of bacterial growth at 1 ug/ml after 6 days relative to untreated control; format: functional, J774.A1; set-up: scale not given: the % may be the effect or the level left
[6] = system: Mycobacterium tuberculosis; experiment: Antimycobacterial activity against Mycobacterium tuberculosis H37Rv ATCC 27294 infected in mouse J774A1 cells assessed as reduction of bacterial growth at 0.125 ug/ml after 6 days relative to untreated control; format: functional, J774.A1; set-up: scale not given: the % may be the effect or the level left
[7] = system: Mycobacterium tuberculosis; experiment: Antimycobacterial activity against Mycobacterium tuberculosis H37Rv ATCC 27294 infected in mouse J774A1 cells assessed as reduction of bacterial growth at 0.25 ug/ml after 6 days relative to untreated control; format: functional, J774.A1; set-up: scale not given: the % may be the effect or the level left

Row | SMILES | MIC [1] [mg/L] | MIC [2] [mg/L] | PI [3] | Activity [4] [%] | Activity [5] [%] | Activity [6] [%] | Activity [7] [%]
1 | CSc1ccc(-n2c(-c3ccc(F)cc3)cc(CN3CCSCC3)c2C)cc1 | 1 (≈ 2.42 µM) | 1 (≈ 2.42 µM) | >128 | – | – | – | –
2 | COc1ccc(-c2cc(CN3CCSCC3)c(C)n2-c2ccc(F)cc2)cc1 | – | 0.25 (≈ 0.63 µM) | >480 | – | – | – | –
3 | COc1ccc(-c2cc(CN3CCSCC3)c(C)n2-c2ccc(C)cc2)cc1 | 0.5 (≈ 1.27 µM) | 0.25 (≈ 0.637 µM) | 46.2 | – | – | – | –
4 | CCCc1ccc(-n2c(-c3ccc(OC)cc3)cc(CN3CCSCC3)c2C)cc1 | 0.25 (≈ 0.594 µM) | 0.25 (≈ 0.594 µM) | 49.12 | – | – | – | –
5 | CSc1ccccc1-n1c(-c2ccc(F)cc2)cc(CN2CCSCC2)c1C | 8 (≈ 19.4 µM) | 8 (≈ 19.4 µM) | 4.2 | – | – | – | –
6 | Cc1c(CN2CCSCC2)cc(-c2ccc(F)cc2)n1-c1ccc(C(F)(F)F)cc1 | – | 8 (≈ 18.4 µM) | 0.29 | – | – | – | –
7 | CCc1ccc(-n2c(-c3ccc(OC)cc3)cc(CN3CCSCC3)c2C)cc1 | 0.5 (≈ 1.23 µM) | 0.25 (≈ 0.615 µM) | 63.04 | – | – | – | –
8 | CSc1ccc(-c2cc(CN3CCSCC3)c(C)n2-c2ccc(C)cc2)cc1 | 0.25 (≈ 0.612 µM) | 0.25 (≈ 0.612 µM) | 73.6 | – | – | – | –
9 | Cc1c(CN2CCSCC2)cc(-c2ccc(F)cc2)n1-c1ccccc1C(F)(F)F | – | 4 (≈ 9.21 µM) | 0.65 | – | – | – | –
10 | COc1ccccc1-c1cc(CN2CCSCC2)c(C)n1-c1ccc(F)cc1 | – | > 16 | – | – | – | – | –
11 | COc1ccc(-n2c(-c3ccc(C)cc3)cc(CN3CCSCC3)c2C)cc1 | 1 (≈ 2.55 µM) | 2 (≈ 5.09 µM) | 6.57 | – | – | – | –
12 | CCc1ccc(-c2cc(CN3CCSCC3)c(C)n2-c2ccc(OC)cc2)cc1 | 0.5 (≈ 1.23 µM) | 0.5 (≈ 1.23 µM) | 36.06 | – | – | – | –
13 | CN[C@@H]1[C@H](O[C@H]2[C@H](O[C@H]3[C@H](O)[C@@H](O)[C@H](N=C(N)N)[C@@H](O)[C@@H]3N=C(N)N)O[C@@H](C)[C@]2(O)C=O)O[C@@H](CO)[C@H](O)[C@H]1O [STREPTOMYCIN] | 0.5 (≈ 0.86 µM) | 0.5 (≈ 0.86 µM) | >2000 | – | – | – | –
14 | COc1ccc(-c2cc(CN3CCSCC3)c(C)n2-c2ccc(C(C)C)cc2)cc1 | 0.25 (≈ 0.594 µM) | 0.25 (≈ 0.594 µM) | 40.88 | – | – | – | –
15 | Cc1c(CN2CCSCC2)cc(-c2ccc(C(F)(F)F)cc2)n1-c1ccc(F)cc1 | – | 1 (≈ 2.3 µM) | 8.46 | – | – | – | –
16 | CCCc1ccc(-n2c(-c3ccc(SC)cc3)cc(CN3CCSCC3)c2C)cc1 | 0.5 (≈ 1.14 µM) | 0.125 (≈ 0.286 µM) | 202 | – | – | – | –

Row | SMILES | MIC [1] [mg/L] | MIC [2] [mg/L] | PI [3] | Activity [4] [%] | Activity [5] [%] | Activity [6] [%] | Activity [7] [%]
17 | CSc1ccc(-n2c(-c3ccc(C)cc3)cc(CN3CCSCC3)c2C)cc1 | 1 (≈ 2.45 µM) | 1 (≈ 2.45 µM) | 69.06 | – | – | – | –
18 | CSc1ccc(-c2cc(CN3CCSCC3)c(C)n2-c2ccc(C(C)C)cc2)cc1 | 0.5 (≈ 1.14 µM) | 0.125 (≈ 0.286 µM) | 286.24 | – | – | – | –
19 | Cc1c(CN2CCSCC2)cc(-c2ccccc2C(F)(F)F)n1-c1ccc(F)cc1 | – | > 16 | – | – | – | – | –
20 | CCCc1ccc(-c2cc(CN3CCSCC3)c(C)n2-c2ccc(SC)cc2)cc1 | 0.5 (≈ 1.14 µM) | 0.25 (≈ 0.572 µM) | 359.68 | – | – | – | –
21 | CCc1ccc(-n2c(-c3ccc(SC)cc3)cc(CN3CCSCC3)c2C)cc1 | 0.25 (≈ 0.591 µM) | 0.25 (≈ 0.591 µM) | 68.72 | – | – | – | –
22 | COc1ccccc1-n1c(-c2ccc(F)cc2)cc(CN2CCSCC2)c1C | – | > 16 | – | – | – | – | –
23 | COc1ccc(-n2c(-c3ccc(F)cc3)cc(CN3CCSCC3)c2C)cc1 | – | 4 (≈ 10.1 µM) | 5.32 | – | – | – | –
24 | CO[C@H]1/C=C/O[C@@]2(C)Oc3c(C)c(O)c4c(O)c(c(/C=N/N5CCN(C)CC5)c(O)c4c3C2=O)NC(=O)/C(C)=C\C=C\[C@H](C)[C@H](O)[C@@H](C)[C@@H](O)[C@@H](C)[C@H](OC(C)=O)[C@@H]1C [RIFAMPIN] | 0.25 (≈ 0.304 µM) | 0.25 (≈ 0.304 µM) | 828.12 | 99.93 | 99.97 | 96.59 | 99.83
25 | CCCc1ccc(-c2cc(CN3CCSCC3)c(C)n2-c2ccc(OC)cc2)cc1 | 0.5 (≈ 1.19 µM) | 0.25 (≈ 0.594 µM) | >512 | – | – | – | –
26 | CSc1ccc(-n2c(-c3ccc(C(C)C)cc3)cc(CN3CCSCC3)c2C)cc1 | 0.5 (≈ 1.14 µM) | 0.5 (≈ 1.14 µM) | 229.9 | – | – | – | –
27 | CSc1ccccc1-c1cc(CN2CCSCC2)c(C)n1-c1ccc(F)cc1 | 16 (≈ 38.8 µM) | 16 (≈ 38.8 µM) | 1.39 | – | – | – | –
28 | COc1ccc(-n2c(-c3ccc(C(C)C)cc3)cc(CN3CCSCC3)c2C)cc1 | 0.5 (≈ 1.19 µM) | 0.5 (≈ 1.19 µM) | 9.76 | – | – | – | –
29 | CCc1ccc(-c2cc(CN3CCSCC3)c(C)n2-c2ccc(SC)cc2)cc1 | 1 (≈ 2.37 µM) | 0.25 (≈ 0.591 µM) | 102.96 | – | – | – | –
30 | Cc1ccc(-c2cc(CN3CCSCC3)c(C)n2-c2ccc(F)cc2)cc1 | 0.125 (≈ 0.328 µM) | 0.25 (≈ 0.657 µM) | 272.16 | – | – | – | –
31 | CSc1ccc(-c2cc(CN3CCSCC3)c(C)n2-c2ccc(F)cc2)cc1 | < 0.125 | 0.125 (≈ 0.303 µM) | >1000 | 99.72 | 99.81 | 96.12 | 99.02
